{"data": "Results of several laboratories", "CSF1R": "Macrophage colony-stimulating factor 1 receptor (CSF1R, Homo sapiens, UniProt P07333)", "note": "Protocols differ between the studies behind these lines."}
{"Structure (SMILES)": "CC(C)(C)c1cc(C=C(C#N)C#N)cc(Br)c1O", "target": "CSF1R", "assay": "enzyme activity, inhibitor", "setting": "0.5 µM", "measurement": "remaining activity", "result": "96.8%"}
{"Structure (SMILES)": "Nc1ncc(-c2nc(N3CCOCC3)nc(N3CCOCC3)n2)c(C(F)F)n1", "target": "CSF1R", "assay": "cell-free assay, competition with immobilised ligand", "setting": "10 µM", "measurement": "remaining binding", "result": "14%"}
{"Structure (SMILES)": "C#Cc1n[nH]c2c(-c3cn([C@@H](C)c4ccccc4)c(=O)[nH]c3=O)cc(F)cc12", "target": "CSF1R", "assay": "enzyme activity, inhibitor", "setting": "0.1 µM", "measurement": "inhibition", "result": "4.9%"}
{"Structure (SMILES)": "Cn1cc(-c2cccc(N3CCc4c(sc5c4CC(C)(C)C5)C3=O)c2CO)cc(Nc2ccncn2)c1=O", "target": "CSF1R", "assay": "enzyme activity, inhibitor", "setting": "1 µM", "measurement": "inhibition", "result": "6%"}
{"Structure (SMILES)": "COCc1c(-c2cc3cc(C)cc(OC)c3s2)c2c(N)ncnn2c1CN1CCNC(=O)C1", "target": "CSF1R", "assay": "cell-free assay, competition with immobilised ligand", "setting": "1 µM", "measurement": "inhibition", "result": "100%"}
{"Structure (SMILES)": "O=c1[nH]c2ccccc2n1C1CCN(Cc2ccc(-c3[nH]c4cc5ncnc5cc4nc3-c3ccccc3)cc2)CC1", "target": "CSF1R", "assay": "cell-free assay", "setting": "0.5 µM", "measurement": "remaining signal", "result": "97%"}
{"Structure (SMILES)": "COc1ncccc1-c1cnn2ccc(N3CCN(C(=O)OC(C)C)CC3)nc12", "target": "CSF1R", "assay": "binding, competition with immobilised ligand", "setting": "1 µM", "measurement": "remaining binding", "result": "100%"}
{"Structure (SMILES)": "N#CC1(c2ccccn2)CCN(Cc2cc(C(=O)O)c(=O)n3ccccc23)CC1", "target": "CSF1R", "assay": "cell-free assay, competition with immobilised ligand", "setting": "1 µM", "measurement": "remaining binding", "result": "95%"}
{"Structure (SMILES)": "C#Cc1n[nH]c2c(-c3cn(C(C)c4ccccn4)c(=O)[nH]c3=O)cc(F)cc12 (centres unmarked)", "target": "CSF1R", "assay": "enzyme activity, inhibitor", "setting": "1 µM", "measurement": "inhibition", "result": "5.8%"}
{"Structure (SMILES)": "Cn1cncc1[C@](O)(COc1ccc(C#N)cc1-c1ccc(OC(F)(F)F)cc1)c1ccc(C#N)cc1", "target": "Macrophage colony-stimulating factor 1 receptor, autoinhibited (CSF1R, Homo sapiens, UniProt P07333)", "assay": "cell-free assay, competition with immobilised ligand", "setting": "1 µM", "measurement": "remaining binding", "result": "93%"}
{"Structure (SMILES)": "Cn1cc(-c2cc(F)cc(N3CCn4c(cc5c4CCCC5)C3=O)c2CO)cc(Nc2ccc(N3CCN(C4COC4)CC3)cn2)c1=O", "target": "CSF1R", "assay": "enzyme activity, inhibitor", "setting": "0.1 µM", "measurement": "inhibition", "result": "13%"}
